Test results as given in the EternaBench riboswitch data.

Tested on: MS2 coat protein
Experiment: apparent Kd, MS2 coat protein; higher = weaker binding; RNA-MaP array; FMN 200 µM where present
Method in brief: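 The titrant was SNAP-549-labelled MS2 coat protein, run from 0.7 or 1.5 nM in doubling steps to 3 µM. It was applied to designs transcribed by stalled E. coli RNA polymerase on Illumina sequencing-chip clusters, without ligand first and then with constant ligand, in 100 mM Tris-HCl pH 7.5, 80 mM KCl, 4 mM MgCl2, BSA, DTT, yeast tRNA and Tween-20. The apparent Kd is the median of filtered per-cluster binding-curve fits, with green signal normalised to red-channel RNA signal and control-cluster median Fmax.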

[1] = designed as: OFF switch for flavin mononucleotide, no ligand
[2] = ligand present: flavin mononucleotide, designed as: OFF switch for flavin mononucleotide
[3] = designed as: ON switch for flavin mononucleotide, no ligand
[4] = ligand present: flavin mononucleotide, designed as: ON switch for flavin mononucleotide

Row | Sequence | apparent Kd [1] [nM] | apparent Kd [2] [nM] | apparent Kd [3] [nM] | apparent Kd [4] [nM]
1 | CUAUUUUGUGCCUCAUUUACAUGAGGAUCACCCAUGUUAACUUAGGAUAUAUUUAUAUUGUUAGAGUAGAAGGAAGUACAUUUU | 162 | 133 | – | –
2 | AGCGAGAUAGGCAAGGAUAUGCUGGGUUUCACAUGAGGAUCACCCAUGUCAUUGGUUAUGUCCGAGCAGAAGGUGCAUUCUCUUU | – | – | 338 | 47.2
3 | GUACCUUAUGAGAAGGCGAUCAUAAAACAUGAUCGAGGAUAUCAUGAAAACAUGAGGAUCACCCAUGUAUGGGUAUUAUGGUAC | – | – | 37.3 | 16.7
4 | GGAGCCGGCACCGAGGAUAUUCAUAUUAAAACAUGAGGAUCACCCAUGUACCGCAGAAGCGGUUGGGAGAAGGCGGAUCGGCUCG | – | – | 691 | 42.1
5 | AAAAUGUCAGGAUAUUGUUAGUUUAGUUGUUUGUAUUAGUUCGAGAAGGGACAUGAGGAUCACCCAUGUUGAAA | 33.8 | 33 | – | –
6 | GCCCUCGCUGAGGAUAUUAUCUGGCUCGAUUGAUAAGAAGGCAGUACAUGAGGAUCACCCAUGUGGUUCGUUCG | 69.5 | 265 | – | –
7 | AACCACGUUAGAUUAAGCGUGACAUGAGGAUCACCCAUGUGUCAGGAUAUACAUGGGCGGGCCCAGUAGAAGGGACUUAAUAGC | – | – | 146 | 91
8 | GUGGUACAUGAGGAUCACCCAUGUUAGGAUAUCGCGUGAGGUUUUACUUCCGCACACACGAGAAGGGACGUCUU | 32.9 | 28 | – | –
9 | AAGGAUAGAGGAUAUACAUAGAUACAGAUUCAUGUAGACCUACAUGAGGAUCACCCAUGUAGAAGGCUAUCCUA | 19.2 | 113 | – | –
10 | CGGUGUAGAGGAUAUACGUGAAUUUUGUUAUAUGAUAAUUUACAUGAGGAUCACCCAUGUAGAAGGCUAUAGCG | 17.9 | 18.1 | – | –
11 | GUGUAGAGAGGAUAUACAUGAGGAUCACCCAUGUGAAUAAGAUAGAAUAAGAUAAAGUGUAGAAGGUUUAGUGU | 43 | 34.2 | – | –
12 | UGUAUACAUGAGGAUCACCCAUGUCAACGUAGUCGAGGAUAUGGGCAGCCGUGAGGCGUACCAGAAGGCGAAGAGG | – | – | 86.5 | 19.4
13 | CAGGAUAGAGGAUAUACAUAGAUACAGAUUCGUGUGAUCCUACAUGAGGAUCACCCAUGUAGAAGGCUAUCCUG | 213 | 15.9 | – | –
14 | GGAGCCGGCCUAGGAUAUUUCAUAUUUAAACAUGAGGAUCACCCAUGUAGGCCAGAAGGCCUUGGGAAGAAGGAGGUCGGCUCC | – | – | 88.1 | 17.5
15 | CCUCUGUAAGGAUAUACGGAGACCACUGGAAUCAGUGGAAAGUAGAAGGUACAUGAGGAUCACCCAUGUGAGAA | 86.6 | 151 | – | –
16 | GUGGUACAUGAGGAUCACCCAUGUCAGGAUAUCGCGUGGUUUUUUGCGGCCGCGCGCGCGAGAAGGGACGUCUU | 36.3 | 43.3 | – | –
17 | AGUACUACAGGAUAUACGAGGGAGGUCCACGUGAACCUUUUACAUGAGGAUCACCCAUGUAGAAGGGUAGUACA | 68.3 | 16.5 | – | –
18 | GGUGUGGCAUGAGGAUAUGGUCAGCUUUGCUGACCAGAAGGCAUGUCAAUAGACAUGAGGAUCACCCAUGUAGUUAACACACCA | – | – | 557 | 42.4
19 | UUGGCAACGUAGAAGGGUGACAUGAGGAUCACCCAUGUGCCGAUAUAUCUCGAGAUAUGUCGGCCACAGGAUAUACGUGCCAUC | – | – | 35.9 | 35.2
20 | CCGGCUGCUGUGAGGAUAUGCCUGUGGGUGCGCGGGCAGAAGGCACAUGAGGAUCACCCAUGUCCUGCGGUCCC | 25.7 | 50.6 | – | –
21 | GGCUACGUUUCGUAGCAGUGUCAUCGAGAAGGCCCUGACAUGAGGAUCACCCAUGUUGUUACAUGGGAGGAUAUCGAUGAUACU | – | – | 13.3 | 5.12
22 | ACACGAAAGUCAGGAUAUGUAUCAGCACGAUAGUUACAUGAGGAUCACCCAUGUUUCACGGGCCAACAGAAGGGACAGGGUGGC | – | – | 18.4 | 7.62
23 | UCCGAUGUACAUGAGGAUCACCCAUGUCACAUGCCCGUGACACAGGAUAUCCAGGAUAGGCCAAAGGAGAAGGGUGAUCCGCGG | – | – | 64.3 | 94.5
24 | AAAUCAGUAGGAUAUACGAUUUUAUACUAGAUAGAGGAACCACAUGAGGAUCACCCAUGUAGAAGGACUAGAUA | 14.6 | 14.9 | – | –
25 | GACUUGGCUACAUGAGGAUCACCCAUGUUUGACUGGAUCGAUUAGGAUAUAGUGAUAUGCAACAAUUAGAAGGGAUGUUUACGG | – | – | 52.9 | 42.2
26 | UUAGAAUUGUUAGGAUAUUAAUUAUUGUAUAGUAUGAUCUACAUGAGGAUCACCCAUGUUAAAUAUAAGAAGGAACGUUAGAUU | 57.6 | 51.3 | – | –
27 | AAUAUAGAGCUGGAAUAAAACAUCACAUGAGGAUCACCCAUGUAGGAUAUCAGCACGAUAAGUGCUGAGAAGGACAUCCAGCUC | 14.9 | 14.1 | – | –
28 | GGUACUCAAAGAGUACUGAGUCGAACAUGAGGAUCACCCAUGUAGGAUAUGCGAGUUUUGAAUUUGCAGAAGGACAUUUUUAGC | 8.88 | 9.59 | – | –

Row | Sequence | apparent Kd [1] [nM] | apparent Kd [2] [nM] | apparent Kd [3] [nM] | apparent Kd [4] [nM]
29 | UCGGCGCGAGGAUAUACGUUUGCUUUUUUUUGUCGUUGCGUACAUGAGGAUCACCCAUGUAGAAGGCGCGCCGC | 16.7 | 31 | – | –
30 | GUAGCAUACCGAGGAUAUUCAGGGCGUGGAUAUACAUGAGGAUCACCCAUGUGGCGGAAGCCUAGGGAGAAGGCGGAAUGCUAC | – | – | 21.3 | 16.8
31 | GUGAAGAUAGCAGGAUAUCUAUUUCCUACAUGAGGAUCACCCAUGUAGGUGAUUAGCCGAGUAAAGGAGAAGGGCUAUCUUUAC | – | – | 6.62 | 5.81
32 | CUUCGACAUGAGGAUCACCCAUGUCAGGAUAUUGUGUAUCGGGUGUUGGACGGAUAGGCAAGAAGGGAUGUGUG | 34.7 | 30.1 | – | –
33 | CGGGCUGCCAGAGGAUAAUGGACAUGAGGAUCACCCAUGUGUCAGGAUAUGGGUUUCACAUGGACUCAGAAGGGACCAGCCCAA | – | – | 101 | 24.9
34 | CUGCAACAUGAGGAUCACCCAUGUAACCCAAUUAUAGGAUAUGUGAUGGUGAUCGACAUGACAGAAGGGUGAUUGG | – | – | 38.8 | 149
35 | AAGACACAUCUAGGAUAUGGUGAUGCUCAGAACACAUGAGGAUCACCCAUGUAGCUUGUGUAUAAUCAGAAGGAGAACCGUGUA | – | – | 36.4 | 259
36 | AUUAUAUAGUAAGGAUAUAGAUUAUUAUUUUAACAUGAGGAUCACCCAUGUAGCCUUAUGUAUAACUAGAAGGUACAUUUAUUA | 47.8 | 50.5 | – | –
37 | CGGAUGUGAGGAUAUACAUGAGGAUCACCCAUGUGAGCCAGCUAGCUGACUGGCUCAUGUAGAAGGCACGUCUG | 50.3 | 120 | – | –
38 | CUAAAGCGAGGAUAUACAAUAAAAGGGAAUAAGGGAAAAAAACAUGAGGAUCACCCAUGUAGAAGGCGCCGAAA | 32.2 | 30.6 | – | –
39 | UUGGACGUCGUAGGAUAUGUAGGAUAUUCCUACAUGAGGAUCACCCAUGUUGUCAUGGAAGAAGGACAGAAGGACGAUGUCCAU | – | – | 328 | 4.9
40 | CGACACCAGACAGGAUAUGCUGGACUUUGUCCAGCAGAAGGGUCUAAACAUGAGGAUCACCCAUGUAUGGUGUCGAAAUUUAAU | – | – | 51.1 | 8.06
41 | CCAAUGUAAGGAUAUGACAAUGGUAUCUUCGGAUACCAUUGUCAGAAGGUACAUGAGGAUCACCCAUGUACAAA | 14.3 | 16.6 | – | –
42 | UGUUGUAUUACAGGAUAUCUAGUUUUUUUAUUUAGAGAAGGGUAUUCACAUGAGGAUCACCCAUGUAUAUACGAGGAAGUUGUG | – | – | 46.6 | 56.1
43 | UCGAGUCAUGAGAAGGACUGAUGUUACAUGAGGAUCACCCAUGUCAUGGGUAGGAUAUCAUUGACACGGCUGUACCUCUCUUAC | – | – | 196 | 47.7
44 | CUAUUACGAGGAUAUGAUUUAAAUAACAUGAGGAUCACCCAUGUUUUUACGUUAUUUUAUUUAGAAGGCGUAUAGU | 41.8 | 31 | – | –
45 | AUGAAGAGGCAAGGAUAUCGAGUGCUGGGCCUAUACAUGAGGAUCACCCAUGUCCUGGCAGGACGUGAGAAGGUGUAUCUAAUA | – | – | 217 | 343
46 | UGGUACUAGGGAGGAUAUGGGAAGAUACAUGAGGAUCACCCAUGUUUAAGAAUGCCGAGUGGCAACUAGAAGGCCCUAGUACCU | – | – | 478 | 20.5
47 | UGGUUGUGUGUUAGGAUAUGGUUUGGUGUUUCGGGCUAGAAGGGACAUGAGGAUCACCCAUGUGGCUGGCGGGU | 72.6 | 58.1 | – | –
48 | GACUUCUCUGAGGAUAUUGCAUCAUACGAUAAAUAAGAAGGCAGAACAUGAGGAUCACCCAUGUGGGCUCCAAG | 54.7 | 256 | – | –
49 | GCGUUGUACGAGAAGGCCAAUACAUGAGGAUCACCCAUGUAAAGUUGUAAUGGAGGAUAUCGAACACAUUCAAUAAUGCAACGC | 8.29 | 5.66 | – | –
50 | UCGAUCGGAGGAUAUGCUAAUGCAACUACUGCAGUUUCAAAACAUGAGGAUCACCCAUGUAGAAGGCCGAUAUA | 17 | 15.6 | – | –
51 | GGGUACAUCGGAGGAUAUCAUGUAAAUACAUGAGGAUCACCCAUGUCGAUGGAGACAUCGGAGAUUGAGAAGGCCGAUGUACGG | – | – | 160 | 9.04
52 | UAGACGUUGCAGAAGGUUAUUUUUAUAACGUGCCACUUGACAUGAGGAUCACCCAUGUAAUUGAUGAAGGAUAUGCAACGGUAG | 6.34 | 5.83 | – | –
53 | UUAGCAUACCGAGGAUAUUCAUAUAAUAAAUAAACAUGAGGAUCACCCAUGUGGCGAAAGCCUAGGGAGAAGGCGGAAUGCUAG | – | – | 171 | 27.2
54 | AGAUACUACGAGAAGGACAUGAGGAUCACCCAUGUAACCUGUAUCAGGAAUGUAGGAUAUCGUAGUAUCAGGAUCGUGAGAUCA | 6.79 | 7.82 | – | –
55 | UAAGCCGGGUCUGCAUGAGCUUACAUGAGGAUCACCCAUGUAAGAAGGGACGCUACGUUAAAGUGUCAGGAUAUUGCGAACGGG | 5.26 | 5.73 | – | –
